Assay results taken from ChEMBL document CHEMBL1153794, “Oleanane-type triterpenoids from Aceriphyllum rossii and their cytotoxic activity” (J Nat Prod, 2009).

How the values were obtained:
MCF7 = assay: Cytotoxic activity against human MCF7 cells after 48 hrs by MTT assay; type: functional, cell-based; conditions: MCF7, 48 h
Summary of the method: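 Modified MTT assay. Viable cells seeded at 1 × 10^4 per well in growth medium and incubated at 37 °C, 5% CO2. Samples dissolved in DMSO and diluted in growth medium to final concentrations of 5.0–150 µM. Optical density read on a microplate reader; IC50 values derived.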

[1] = Cytotoxicity activity against mouse LLC cells after 48 hrs by MTT assay; conditions: Lewis lung carcinoma

| SMILES | IC50 (MCF7) [µM] | IC50 [1] [µM] |
| --- | --- | --- |
| C[C@@]1(C(=O)O)CC[C@]2(C)CC[C@]3(C)C(=CC[C@@H]4[C@@]5(C)CC[C@H](O)[C@@](C)(CO)[C@@H]5CC[C@]43C)[C@@H]2C1 | 107 | > 150 |
| C[C@@]1(C(=O)O)CC[C@]2(C)CC[C@]3(C)C(=CC[C@@H]4[C@@]5(C)CC[C@H](O)[C@@](C)(C(=O)O)[C@@H]5CC[C@]43C)[C@@H]2C1 | > 150 | > 150 |
| CC1(C)CC[C@]2(C)CC[C@]3(C(=O)O)C(=CC[C@@H]4[C@@]5(C)CC[C@@H](O)[C@@](C)(C=O)[C@@H]5CC[C@]43C)[C@@H]2C1 | 47 | 39.2 |
| CC1(C)CC[C@]2(C)CC[C@]3(C(=O)O)C(=CC[C@@H]4[C@@]5(C)CCC(=O)[C@@](C)(CO)[C@@H]5CC[C@]43C)[C@@H]2C1 | 39.2 | 6.56 |
| CC1(C)CC[C@]2(C)CC[C@]3(C(=O)O)C(=CC[C@@H]4[C@@]5(C)CC[C@@H](O)[C@@](C)(CO)[C@@H]5CC[C@]43C)[C@@H]2C1 [ACERIPHYLLIC ACID A] | > 150 | 8.36 |
| CC1(C)CC[C@]2(C)CC[C@]3(C(=O)O)C(=CC[C@@H]4[C@@]5(C)CC[C@@H](OC(=O)/C=C/c6ccc(O)c(O)c6)C(C)(C)[C@@H]5CC[C@]43C)[C@@H]2C1 | > 150 | > 150 |
| CC(=O)O[C@@H]1CC[C@@]2(C)[C@@H](CC[C@]3(C)[C@@H]2CC=C2[C@@H]4CC(C)(C)CC[C@]4(C)CC[C@]23C(=O)O)[C@]1(C)C(=O)O | 58.4 | > 150 |
| CC(=O)O[C@@H]1CC[C@@]2(C)[C@@H](CC[C@]3(C)[C@@H]2CC=C2[C@@H]4C[C@](C)(C(=O)O)CC[C@]4(C)CC[C@]23C)[C@]1(C)C(=O)O | > 150 | > 150 |
| CC1(C)CC[C@]2(C(=O)O)CC[C@]3(C)C(=CC[C@@H]4[C@@]5(C)CC[C@H](O)C(C)(C)[C@@H]5CC[C@]43C)[C@@H]2C1 [OLEANOLIC_ACID] | > 150 | > 150 |
| C[C@@]1(C(=O)O)CC[C@]2(C)CC[C@]3(C)C(=CC[C@@H]4[C@@]5(C)CC[C@@H](O)[C@@](C)(C(=O)O)[C@@H]5CC[C@]43C)[C@@H]2C1 | 62.4 | 47.8 |
| CC1(C)CC[C@]2(C)CC[C@]3(C(=O)O)C(=CC[C@@H]4[C@@]5(C)CCC(=O)C(C)(C)[C@@H]5CC[C@]43C)[C@@H]2C1 | 53.6 | > 150 |
| CC1(C)[C@@H](O)CC[C@]2(C)[C@H]3CC=C4[C@@H]5C[C@](C)(C(=O)O)CC[C@]5(C)CC[C@@]4(C)[C@]3(C)CC[C@@H]12 | > 150 | 16.6 |
| CC1(C)CC[C@]2(C)CC[C@]3(C(=O)O)C(=CC[C@@H]4[C@@]5(C)CC[C@H](O)C(C)(C)[C@@H]5CC[C@]43C)[C@@H]2C1 | > 150 | 7.63 |
| CC1(C)CC[C@]2(C)CC[C@]3(C(=O)O)C(=CC[C@@H]4[C@@]5(C)CC[C@H]6OC(C)(C)OC[C@@]6(C)[C@@H]5CC[C@]43C)[C@@H]2C1 | > 150 | > 150 |
